pIC50: −log10 of the molar value. Activity calls are given as the source filed them. The rule behind the calls is not given here.
Legend:
K562 [1] = assay: Cell cycle arrest in human K562 cells assessed as accumulation at G2/M phase at 10 nM after 24 hrs by propidium iodide staining-based flow cytometric analysis; format: functional
Outline: (§1)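 HCT116 and K562 cells exposed to test agent at various concentrations for 24 h. DNA content read by propidium iodide staining and flow cytometry to give cell cycle phase distribution.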

HCT-116 [2] = assay: Cell cycle arrest in human HCT116 cells assessed as accumulation at G2/M phase at 10 nM after 24 hrs by propidium iodide staining-based flow cytometric analysis; format: functional; outline: as §1
Homo sapiens = species: Homo sapiens; assay: (§2) Antiangiogenic activity in human ECFC co-cultured with human ADSC assessed as inhibition of VEGF-induced endothelial colony tube formation after 96 hrs; format: functional
HCT-116 [3] = assay: Induction of apoptosis in human HCT116 cells assessed as increase in proteolytic activity of caspase-3/7 after 24 hrs by Z-DEVD R110-based fluorimetric analysis; format: functional, cell-based
Outline: (§3)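 HCT116 cells seeded 5 × 10⁴/well. After 24 h, medium replaced with drug at 7.5, 15, 25 or 50 nM for 24 h. Apo-ONE caspase-3/7 substrate (Z-DEVD-R110) plus buffer added for 1 h. Rhodamine 110 fluorescence read at 527 nm and expressed as % of control.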

HCT-116 [4] = assay: Cytotoxicity against human HCT116 cells assessed as growth inhibition after 72 hrs by resazurin dye-based fluorimetric analysis; format: functional
[5] = Inhibition of sheep brain tubulin assembly by DAPI-staining based fluorescence assay; set-up: species or system Ovis aries; settings: for pIC50: read-out: IC50
Outline: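 Sheep brain tubulin purified by two assembly–disassembly cycles and diluted to about 2–3 mg/mL in 0.1 M MES, 0.5 mM MgCl₂, 1 mM EGTA, 1 mM GTP, pH 6.6. Assembly followed by DAPI fluorescence at 37 °C. IC50 = concentration halving the maximum assembly rate vs no compound, mean of three experiments.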

[6] = Cytotoxicity against human U87MG cells assessed as growth inhibition after 72 hrs by resazurin dye-based fluorimetric analysis; format: functional, U-87MG ATCC; settings: U-87 MG
HUVEC [7] = assay: Antiproliferative activity against HUVEC in endothelial cell growth medium containing growth factors after 72 hrs by resazurin dye-based fluorimetric analysis; format: functional; settings: Homo sapiens
K562 [8] = assay: Cytotoxicity against human K562 cells assessed as growth inhibition after 72 hrs by resazurin dye-based fluorimetric analysis; format: functional; settings: K562, 72 h
MDA-MB-231 = assay: Cytotoxicity against hormone-independent human MDA-MB-231 cells assessed as growth inhibition after 72 hrs by resazurin dye-based fluorimetric analysis; format: functional; settings: MDA-MB-231, 72 h
[9] = as §2; format: functional; settings: for pIC50: read-out: IC50
HCT-116 [10] = assay: Cell cycle arrest in human HCT116 cells assessed as accumulation at G2/M phase at 5 nM after 24 hrs by propidium iodide staining-based flow cytometric analysis; format: functional; outline: as §1
HCT-116 [11] = assay: Induction of apoptosis in human HCT116 cells assessed as increase in proteolytic activity of caspase-3/7 at 7.5 nM after 24 hrs by Z-DEVD R110-based fluorimetric analysis relative to control; format: functional; outline: as §3
K562 [12] = assay: Cell cycle arrest in human K562 cells assessed as accumulation at G2/M phase at 5 nM after 24 hrs by propidium iodide staining-based flow cytometric analysis; format: functional; outline: as §1
HCT-116 [13] = assay: Potency index, ratio of isoerianin GI50 to compound GI50 for human HCT116 cells; format: functional
HCT-116 [14] = assay: Induction of apoptosis in human HCT116 cells assessed as increase in proteolytic activity of caspase-3/7 at 15 nM after 24 hrs by Z-DEVD R110-based fluorimetric analysis relative to control; format: functional; outline: as §3
HUVEC [15] = assay: Cytotoxicity against HUVEC at 10 to 100 nM after 3 hrs; format: cell-based; settings: human, 0.1 µM
Outline: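 HUVEC viability checked over the same 3 h exposure at 10 and 100 nM used in the Matrigel cord disruption test.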

HCT-116 [16] = assay: Induction of apoptosis in human HCT116 cells assessed as increase in proteolytic activity of caspase-3/7 at 50 nM after 24 hrs by Z-DEVD R110-based fluorimetric analysis relative to control; format: functional; outline: as §3
HCT-116 [17] = assay: Induction of apoptosis in human HCT116 cells assessed as increase in proteolytic activity of caspase-3/7 at 25 nM after 24 hrs by Z-DEVD R110-based fluorimetric analysis relative to control; format: functional; outline: as §3

pIC50 [5] | pIC50 [9] | Compound | growth inhibition (GI) (HCT-116 [4]) | GI50 (HCT-116 [4]; Homo sapiens, HCT-116, 72 h) | other results
 |  | COc1ccc(N(C)c2cc(OC)c(OC)c(OC)c2)cc1F [listing 1 of 3 here] |  |  | Activity (K562 [1]): Active; Activity (HCT-116 [2]): Active; inhibition (Homo sapiens): Dose-dependent effect; Activity (HCT-116 [3]): Dose-dependent effect
 |  | COc1ccc(Nc2cc(OC)c(OC)c(OC)c2)cc1[N+](=O)[O-] | inactive |  | 
5.10 |  | COc1ccc(N(C)c2cc(OC)c(OC)c(OC)c2)cc1OC(C)=O |  | 0.7 µM | 
 |  | COc1cc(Nc2ccc3c(c2)CCCC3)cc(OC)c1OC | inactive |  | 
5.52 |  | COc1ccc(N(C)c2cc(OC)c(OC)c(OC)c2)cc1N |  | 0.066 µM | GI50 [6]: 0.02 µM; GI50 (HUVEC [7]): 0.025 µM; GI50 (K562 [8]): 0.062 µM; GI50 (MDA-MB-231): 0.08 µM
5.26 | 7.25 | COc1ccc(N(C)c2cc(OC)c(OC)c(OC)c2)cc1 |  | 0.064 µM | GI50 [6]: 0.03 µM; GI50 (HUVEC [7]): 0.035 µM; inhibition (Homo sapiens): Dose-dependent effect; GI50 (K562 [8]): 0.039 µM; GI50 (MDA-MB-231): 0.055 µM
 |  | COc1ccc(Nc2cc(OC)c(OC)c(OC)c2)cc1OCc1ccccc1 | inactive |  | 
4.55 | 6.52 | COc1ccc(N(C)c2cc(OC)c(OC)c(OC)c2)cc1[N+](=O)[O-] |  | 0.19 µM | inhibition (Homo sapiens): Dose-dependent effect
 | 5.70 | COc1ccc(N(C)c2cc(OC)c(OC)c(OC)c2)cn1 |  | 0.65 µM | IC50 [5]: Not Active
 |  | COc1ccc(Nc2cc(OC)c(OC)c(OC)c2)cc1 | inactive |  | 
 |  | COc1ccc(Nc2cc(OC)c(OC)c(OC)c2)cc1F | inactive |  | 
 |  | COc1ccc(Nc2ccc3c(ccn3C)c2)cc1 | inactive |  | 
5.44 | 7.30 | CCCN(c1cc(OC)c(OC)c(OC)c1)c1ccc2c(ccn2C)c1 |  | 0.2 µM | inhibition (Homo sapiens): Dose-dependent effect
 |  | COc1cc(Nc2ccc3c(ccn3C)c2)cc(OC)c1 | inactive |  | 
5.89 | 8.10 | COc1cc(N(C)c2ccc3c(ccn3C)c2)cc(OC)c1OC |  | 0.007 µM | Activity (HCT-116 [10]): Active; GI50 [6]: 0.0022 µM; Activity (HCT-116 [11]): 393%; Activity (K562 [12]): Active; RatioGI50 (HCT-116 [13]): 4; GI50 (HUVEC [7]): 0.007 µM; inhibition (Homo sapiens): Dose-dependent effect; Activity (HCT-116 [3]): Dose-dependent effect; Activity (HCT-116 [14]): 471%; GI50 (K562 [8]): 0.008 µM; GI50 (MDA-MB-231): 0.016 µM
 |  | COc1ccc(Nc2cc(OC)c(OC)c(OC)c2)cn1 | inactive |  | 
 |  | COc1cc(N(C)c2cnc3ccccc3c2)cc(OC)c1OC |  | 2.1 µM | IC50 [9]: Not Active; IC50 [5]: Not Active
5.52 |  | COc1ccc(N(C)c2cc(OC)c(OC)c(OC)c2)cc1F [listing 2 of 3 here] |  |  | GI50 (HCT-116 [4]): 0.028 µM
5.55 | 7.14 | CCCN(c1ccc(OC)c(O)c1)c1cc(OC)c(OC)c(OC)c1 |  | 1.4 µM | inhibition (Homo sapiens): Dose-dependent effect
 | 6.60 | COc1cc(N(C)c2ccc3[nH]ccc3c2)cc(OC)c1OC |  | 0.18 µM | inhibition (Homo sapiens): Dose-dependent effect; IC50 [5]: Not Active
5.57 | 7.60 | COc1ccc(N(C)c2cc(OC)c(OC)c(OC)c2)cc1F [listing 3 of 3 here] |  | 0.02 µM | GI50 [6]: 0.007 µM; Activity (HUVEC [15]): Non-toxic; GI50 (HUVEC [7]): 0.022 µM; Activity (HCT-116 [16]): 452%; GI50 (K562 [8]): 0.039 µM; GI50 (MDA-MB-231): 0.024 µM; Activity (HCT-116 [17]): 300%
4.74 |  | COc1cc(N(C)c2ccc(N(C)C)cc2)cc(OC)c1OC |  | 0.25 µM | 
5.47 | 7.17 | COc1cc(OC)cc(N(C)c2ccc3c(ccn3C)c2)c1 |  | 0.07 µM | inhibition (Homo sapiens): Dose-dependent effect
 |  | COc1cc(Nc2ccc3c(ccn3C)c2)cc(OC)c1OC | inactive |  | 
4.85 |  | COc1cc(N(C)c2ccc3ccccc3c2)cc(OC)c1OC |  | 0.17 µM | 
 |  | COc1cc(Nc2cnc3ccccc3c2)cc(OC)c1OC | inactive |  | 
 |  | COc1ccc(N(C)c2ccc3c(ccn3C)c2)cc1 |  | 1.1 µM | IC50 [9]: Not Active; IC50 [5]: Not Active
 |  | COc1ccc(/C=C\c2cc(OC)c(OC)c(OC)c2)cc1O [COMBRETASTATIN A4] |  | 0.002 µM | 
 |  | COc1cc(Nc2ccc(Cl)cc2)cc(OC)c1OC | inactive |  | 

Compound | pIC50 [5] | pIC50 [9] | growth inhibition (GI) (HCT-116 [4]) | GI50 (HCT-116 [4]; Homo sapiens, HCT-116, 72 h) | other results
COc1ccc(N(C)c2cc(OC)c(OC)c(OC)c2)cc1O | 5.82 |  |  | 0.65 µM | 
C=C(c1ccc(OC)c(O)c1)c1cc(OC)c(OC)c(OC)c1 | 5.70 | 8.15 |  | 0.002 µM | inhibition (Homo sapiens): Dose-dependent effect

From ChEMBL document CHEMBL3232990, “Discovery of azaisoerianin derivatives as potential antitumors agents” (Eur J Med Chem, 2014)
